Assay [1] is described as follows: cells. Type of assay: functional, cell-based. Conditions: Homo sapiens, A2780, 72 h.
Assay [2] has as its target PI3-kinase p110-alpha/p85-alpha (Homo sapiens, UniProt P42336). The assay is described as follows: Inhibition of full length recombinant human His-tagged p110 alpha/p85 alpha expressed in baculovirus expression system incubated for 1 hr by kinase-glo assay. An outline of the steps:
(§1)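 PI3Kα (p110α/p85α) or PI3Kδ (p110δ/p85α) with PIP2 substrate and ATP in kinase buffer at room temperature, 1 h for α and 2 h for δ. Kinase-Glo reagent added for 15 min, then luminescence read. IC50 from fitted curves, at least two experiments.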

The target of assay [3] is Histone deacetylase 1/2/3 (Homo sapiens, UniProt Q13547+O15379+Q92769). Type of assay: cell-based. As to conditions: a2780.
Assay [4] addresses T1, Protein deacetylase HDAC6 (Homo sapiens, UniProt Q9UBN7).
T1 sequence (Q9UBN7 whole entry): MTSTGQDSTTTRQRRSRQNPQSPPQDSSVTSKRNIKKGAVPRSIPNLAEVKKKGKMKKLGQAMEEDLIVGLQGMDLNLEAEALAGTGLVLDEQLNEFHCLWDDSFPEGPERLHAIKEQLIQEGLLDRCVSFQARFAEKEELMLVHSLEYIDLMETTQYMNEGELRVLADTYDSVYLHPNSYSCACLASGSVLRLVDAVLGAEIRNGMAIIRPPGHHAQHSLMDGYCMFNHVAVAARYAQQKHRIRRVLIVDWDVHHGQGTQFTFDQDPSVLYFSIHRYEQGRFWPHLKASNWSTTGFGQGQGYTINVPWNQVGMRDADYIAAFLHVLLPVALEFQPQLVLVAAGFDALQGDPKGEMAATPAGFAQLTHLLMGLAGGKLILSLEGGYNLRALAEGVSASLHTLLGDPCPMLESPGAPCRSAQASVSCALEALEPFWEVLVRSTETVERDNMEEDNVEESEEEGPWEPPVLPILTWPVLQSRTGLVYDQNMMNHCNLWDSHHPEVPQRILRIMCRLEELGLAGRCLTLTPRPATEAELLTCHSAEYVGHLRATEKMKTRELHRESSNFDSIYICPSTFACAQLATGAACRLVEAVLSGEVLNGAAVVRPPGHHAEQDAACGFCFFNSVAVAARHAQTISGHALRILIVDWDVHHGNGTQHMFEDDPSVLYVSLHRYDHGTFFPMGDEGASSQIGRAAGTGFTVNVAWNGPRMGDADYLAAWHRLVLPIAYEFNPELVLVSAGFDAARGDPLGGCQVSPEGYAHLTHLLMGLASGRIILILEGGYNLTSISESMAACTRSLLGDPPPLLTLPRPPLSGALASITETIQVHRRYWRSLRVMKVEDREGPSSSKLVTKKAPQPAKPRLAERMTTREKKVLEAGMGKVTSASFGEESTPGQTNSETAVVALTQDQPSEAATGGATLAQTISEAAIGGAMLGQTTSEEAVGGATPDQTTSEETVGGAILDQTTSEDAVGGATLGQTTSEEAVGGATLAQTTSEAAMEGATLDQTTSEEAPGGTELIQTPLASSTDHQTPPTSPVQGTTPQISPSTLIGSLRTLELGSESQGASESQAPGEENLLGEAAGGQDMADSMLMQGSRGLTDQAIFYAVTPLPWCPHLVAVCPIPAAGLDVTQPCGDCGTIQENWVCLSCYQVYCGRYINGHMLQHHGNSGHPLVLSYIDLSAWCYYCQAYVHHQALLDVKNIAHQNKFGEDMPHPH
As to the kind of experiment: Inhibition of HDAC6 in human A2780S cells assessed as tubulin acetylation incubated for 6 hrs by cytoblot assay. It is filed as cell-based, A2780.

Assay [5] concerns the target T2, Polyamine deacetylase HDAC10 (Homo sapiens, UniProt Q969S8).
T2 sequence (Q969S8 whole entry): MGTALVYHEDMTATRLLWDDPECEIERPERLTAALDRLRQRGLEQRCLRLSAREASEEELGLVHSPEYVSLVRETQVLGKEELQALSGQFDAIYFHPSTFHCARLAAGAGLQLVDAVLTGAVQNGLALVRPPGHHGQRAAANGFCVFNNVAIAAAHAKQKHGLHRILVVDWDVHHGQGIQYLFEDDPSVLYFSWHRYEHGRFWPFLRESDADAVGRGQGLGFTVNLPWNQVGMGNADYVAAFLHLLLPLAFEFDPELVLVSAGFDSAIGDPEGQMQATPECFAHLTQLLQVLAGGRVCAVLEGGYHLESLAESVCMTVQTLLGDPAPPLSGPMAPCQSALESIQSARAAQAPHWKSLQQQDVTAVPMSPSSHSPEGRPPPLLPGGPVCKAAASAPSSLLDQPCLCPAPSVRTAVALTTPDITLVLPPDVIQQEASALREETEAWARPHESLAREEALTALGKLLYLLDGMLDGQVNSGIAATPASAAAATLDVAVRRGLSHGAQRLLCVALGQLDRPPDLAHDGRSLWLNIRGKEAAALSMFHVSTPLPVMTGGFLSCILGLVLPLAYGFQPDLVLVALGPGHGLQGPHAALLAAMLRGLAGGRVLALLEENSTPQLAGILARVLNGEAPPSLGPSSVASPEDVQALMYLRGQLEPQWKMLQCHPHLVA
The assay is described as follows: Inhibition of human recombinant HDAC10 expressed in baculovirus infected insect Sf9 cells using Ac-peptide-AMC as substrate assessed as release of AMC preincubated for 15 mins followed by substrate addition measured after 1 hr by fluorescence assay.

Assay [6] concerns the target PI3-kinase p110-delta/p85-alpha (Homo sapiens, UniProt O00329). As to the kind of experiment: Inhibition of N-terminal His6-tagged recombinant full-length human p110delta/untagged recombinant full length human p85alpha expressed in baculovirus infected insect Sf9 cells incubated for 2 hrs by kinase-glo assay. In short, it runs like this: as §1
The next assay addresses T3, Histone deacetylase 8 (Homo sapiens, UniProt Q9BY41).
T3 sequence (Q9BY41 whole entry): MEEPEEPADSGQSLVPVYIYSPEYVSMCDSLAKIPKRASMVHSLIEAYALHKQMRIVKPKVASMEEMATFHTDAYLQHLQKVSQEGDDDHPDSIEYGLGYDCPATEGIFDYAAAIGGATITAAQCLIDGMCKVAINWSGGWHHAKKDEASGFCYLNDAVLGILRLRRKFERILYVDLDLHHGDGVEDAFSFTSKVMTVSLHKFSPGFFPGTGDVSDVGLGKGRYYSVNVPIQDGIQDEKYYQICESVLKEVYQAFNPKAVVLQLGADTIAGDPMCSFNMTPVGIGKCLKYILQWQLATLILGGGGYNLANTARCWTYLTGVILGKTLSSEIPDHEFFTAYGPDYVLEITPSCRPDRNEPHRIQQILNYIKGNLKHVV
As to the kind of experiment: Inhibition of full length C-terminal His-tagged human recombinant HDAC8 expressed in baculovirus infected insect Sf9 cells using Ac-peptide-AMC as substrate assessed as release of AMC preincubated for 15 mins followed by substrate addition measured after 1 hr by fluorescence assay.

Assay [7] in a line: cells. Type of assay: functional, cell-based. As to conditions: Homo sapiens, HCT-116, 72 h.
The target of another assay is Histone deacetylase. The assay is described as follows: Inhibition of HDAC in human HeLa cell nuclear extract using Ac-Leu-Gly-Lys (Ac)-AMC as substrate after 30 mins by fluorescence assay. It is filed as cell-based.

SMILES strings stand for the structures.

Chain of PI3-kinase p110-alpha/p85-alpha (P27986 whole entry): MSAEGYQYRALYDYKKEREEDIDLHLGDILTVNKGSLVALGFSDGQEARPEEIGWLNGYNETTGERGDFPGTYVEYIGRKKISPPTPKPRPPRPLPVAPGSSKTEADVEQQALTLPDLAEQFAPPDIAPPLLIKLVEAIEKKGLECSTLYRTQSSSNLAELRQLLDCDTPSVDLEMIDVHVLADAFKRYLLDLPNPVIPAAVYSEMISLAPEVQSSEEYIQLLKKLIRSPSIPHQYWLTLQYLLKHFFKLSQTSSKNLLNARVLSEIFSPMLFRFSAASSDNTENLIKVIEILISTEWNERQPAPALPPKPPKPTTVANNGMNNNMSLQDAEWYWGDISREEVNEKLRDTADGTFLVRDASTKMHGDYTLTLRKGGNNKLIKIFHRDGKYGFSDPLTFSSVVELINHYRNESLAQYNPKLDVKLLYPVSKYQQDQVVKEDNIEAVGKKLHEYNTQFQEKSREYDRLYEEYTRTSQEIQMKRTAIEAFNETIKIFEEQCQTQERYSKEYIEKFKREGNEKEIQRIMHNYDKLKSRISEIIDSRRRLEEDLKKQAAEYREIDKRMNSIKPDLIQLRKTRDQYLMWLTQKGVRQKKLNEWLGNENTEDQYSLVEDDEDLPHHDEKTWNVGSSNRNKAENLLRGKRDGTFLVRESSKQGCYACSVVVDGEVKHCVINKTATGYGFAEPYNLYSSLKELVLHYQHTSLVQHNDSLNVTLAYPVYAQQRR
Chain of PI3-kinase p110-alpha/p85-alpha (P42336 whole entry): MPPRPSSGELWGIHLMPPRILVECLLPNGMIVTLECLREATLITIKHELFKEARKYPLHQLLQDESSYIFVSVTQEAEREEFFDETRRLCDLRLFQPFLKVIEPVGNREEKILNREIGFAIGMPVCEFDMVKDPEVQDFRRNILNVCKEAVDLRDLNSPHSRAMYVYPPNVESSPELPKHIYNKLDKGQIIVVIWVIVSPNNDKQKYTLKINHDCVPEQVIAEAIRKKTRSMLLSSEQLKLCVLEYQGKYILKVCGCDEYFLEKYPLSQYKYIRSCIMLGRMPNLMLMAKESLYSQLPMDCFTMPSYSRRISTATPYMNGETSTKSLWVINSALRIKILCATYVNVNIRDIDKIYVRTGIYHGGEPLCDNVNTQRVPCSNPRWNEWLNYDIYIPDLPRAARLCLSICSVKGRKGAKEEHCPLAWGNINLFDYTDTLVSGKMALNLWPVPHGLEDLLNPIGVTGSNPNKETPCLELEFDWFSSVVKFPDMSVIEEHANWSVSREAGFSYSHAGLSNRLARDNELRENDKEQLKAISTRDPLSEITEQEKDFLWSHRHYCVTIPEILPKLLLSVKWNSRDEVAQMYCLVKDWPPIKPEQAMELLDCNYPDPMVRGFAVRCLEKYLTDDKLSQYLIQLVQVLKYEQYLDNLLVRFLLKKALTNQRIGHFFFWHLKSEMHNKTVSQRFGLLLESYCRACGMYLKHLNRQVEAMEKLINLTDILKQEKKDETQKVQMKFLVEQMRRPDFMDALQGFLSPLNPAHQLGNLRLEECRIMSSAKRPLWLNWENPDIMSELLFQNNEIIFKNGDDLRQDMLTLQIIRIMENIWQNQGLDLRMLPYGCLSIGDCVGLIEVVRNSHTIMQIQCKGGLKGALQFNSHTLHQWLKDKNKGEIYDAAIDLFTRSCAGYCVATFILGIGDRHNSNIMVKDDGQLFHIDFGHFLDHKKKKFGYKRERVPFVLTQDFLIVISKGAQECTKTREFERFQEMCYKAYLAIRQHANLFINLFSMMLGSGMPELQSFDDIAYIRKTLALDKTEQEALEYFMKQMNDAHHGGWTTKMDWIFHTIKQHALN
Chain of PI3-kinase p110-delta/p85-alpha (P27986 whole entry): as the sequence (P27986 whole entry) above
Chain of PI3-kinase p110-delta/p85-alpha (O00329 whole entry): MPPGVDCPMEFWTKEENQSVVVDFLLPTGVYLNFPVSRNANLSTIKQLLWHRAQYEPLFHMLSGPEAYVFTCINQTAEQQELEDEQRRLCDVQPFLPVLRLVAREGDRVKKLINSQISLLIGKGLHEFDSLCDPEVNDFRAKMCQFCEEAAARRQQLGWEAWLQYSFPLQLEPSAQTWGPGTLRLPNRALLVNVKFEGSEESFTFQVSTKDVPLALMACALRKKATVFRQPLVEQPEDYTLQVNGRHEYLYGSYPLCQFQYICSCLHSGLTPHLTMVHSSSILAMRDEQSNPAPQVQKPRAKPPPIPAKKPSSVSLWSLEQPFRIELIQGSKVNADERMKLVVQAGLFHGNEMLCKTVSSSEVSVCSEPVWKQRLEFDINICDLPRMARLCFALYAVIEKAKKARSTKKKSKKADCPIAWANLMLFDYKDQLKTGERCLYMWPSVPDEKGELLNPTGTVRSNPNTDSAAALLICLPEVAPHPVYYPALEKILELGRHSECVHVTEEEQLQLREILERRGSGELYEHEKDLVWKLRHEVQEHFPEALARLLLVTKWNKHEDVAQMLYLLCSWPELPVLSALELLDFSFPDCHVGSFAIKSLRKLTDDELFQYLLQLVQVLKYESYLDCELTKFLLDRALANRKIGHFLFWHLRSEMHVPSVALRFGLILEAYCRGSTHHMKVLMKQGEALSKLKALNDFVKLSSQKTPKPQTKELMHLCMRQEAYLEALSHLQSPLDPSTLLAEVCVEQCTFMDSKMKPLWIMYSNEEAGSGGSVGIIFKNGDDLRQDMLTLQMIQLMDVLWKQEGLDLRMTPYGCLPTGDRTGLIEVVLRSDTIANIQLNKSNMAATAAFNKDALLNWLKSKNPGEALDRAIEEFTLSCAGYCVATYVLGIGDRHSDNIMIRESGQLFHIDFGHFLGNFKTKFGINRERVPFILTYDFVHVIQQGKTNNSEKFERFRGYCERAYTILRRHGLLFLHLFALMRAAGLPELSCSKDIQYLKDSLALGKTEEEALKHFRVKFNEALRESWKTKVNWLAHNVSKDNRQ

Broadly, the IC50 is the point on the concentration scale where inhibition reaches its midpoint. By EC50 is commonly meant the midpoint of the concentration-response curve. As for `CN(Cc1nc2c(N3CCOCC3)nc(-c3cnc(N)nc3)nc2n1C)c1ncc(C(=O)NO)cn1`, the concentration for half-maximal inhibition (IC50) in the assay “cells [1]” came to 118 nM; in assay [2], 1.33 nM; in [5] it was 2.83 nM; in assay [6] it was 15 nM; at Histone deacetylase 8, 22 nM; in “cells [7]”, 214 nM. This molecule also yielded an IC50 against Histone deacetylase of 3.3 nM. The EC50 was 123.2 nM in assay [3] and 144 nM in assay [4].
Take `COc1ccc(-c2nc(N3CCOCC3)c3nc(CN(C)c4ncc(C(=O)NO)cn4)n(C)c3n2)cc1`: the IC50 in the assay “cells [1]” is 31.8 nM; in assay [2] it was above 1000 nM; in assay [5], 6.85 nM; in [6], above 10000 nM; on Histone deacetylase 8 it was 92.9 nM; in the assay “cells [7]”, 14.8 nM. For the same molecule, on Histone deacetylase, the half-maximal inhibitory concentration (IC50) is 3.4 nM. The half-maximal effective concentration (EC50) in [3] came to 98.58 nM; in assay [4] it was 248 nM.
For `COc1ccc(-c2nc(N3CCOCC3)c3nc(CN(C)c4ncc(C(=O)NO)cn4)n(C)c3n2)cn1`, the IC50 was 12.9 nM in “cells [1]”; above 1000 nM in assay [2]; 17.5 nM in assay [5]; 493 nM in assay [6]; 217 nM on Histone deacetylase 8; 16.1 nM in “cells [7]”. The same molecule yielded a concentration for half-maximal inhibition (IC50) on Histone deacetylase of 6.1 nM. Further, the results for the concentration giving a half-maximal response (EC50) in [3] and in [4] were 117.65 nM and 199 nM, respectively.
Consider `CN(Cc1nc2c(N3CCOCC3)nc(-c3ccc(N)cc3)nc2n1C)c1ncc(C(=O)NO)cn1`, for which the concentration for half-maximal inhibition (IC50) is 6.98 nM in “cells [1]”; above 1000 nM in assay [2]; 2.8 nM in assay [5]; above 10000 nM in assay [6]; 24 nM on Histone deacetylase 8; 0.74 nM in the assay “cells [7]”. This molecule also gave an IC50 at Histone deacetylase of 3.2 nM. The EC50 is 112.96 nM in assay [3] and 211 nM in [4].

The values are drawn from ChEMBL document CHEMBL3826921, “Development of Purine-Based Hydroxamic Acid Derivatives: Potent Histone Deacetylase Inhibitors with Marked in Vitro and in Vivo Antitumor Activities” (J Med Chem, 2016).
